Compound activity: PubChem BioAssay, Broad Institute
This is a sample that favours compounds with a hit; in the whole collection about 0.58% have one here.
PglD DTNB: C. jejuni PglD acetyltransferase inhibitors, primary screen, biochemical, DTNB colorimetric, single point; purified PglD enzyme, DTNB colorimetric CoA detection; inhibition, % at 12.5 µM; 0.098% of 360,000 active; AID 602405, 2012; in the data active = inhibition above about 16%, passing the limit was not always enough
Cneo AK release: Cryptococcus neoformans cell lysis inducers, primary screen, AK release luminescence, single concentration. C. neoformans lysis, adenylate kinase release luminescence, 4 h; normalised: neutral wells 0, clomiphene wells 100. lysis activity, % at 15 µM. 0.2% of 360,000 active. AID 651654, 2012;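 active = mean lysis activity across replicates of at least 80%, whatever share of replicates individually reach that level; inactive = mean lysis activity below 80%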
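read-out = cell lysis signal | test system = log-phase Cryptococcus neoformans yeast cells | input = cells at 5 × 10^6 per mL | medium = fresh YPD growth medium | signal = luminescent adenylate kinase detection reagent | timing = 4 h at 37 °C static, read 1 h later | dosing = single dose | controls = Clomiphene as positive lysis control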
PvdQ acylase: P. aeruginosa PvdQ acylase inhibitors, primary screen, biochemical, fluorescence, plate reader and imaging, single point; PvdQ acylase [Pseudomonas aeruginosa LESB58]; purified PvdQ acylase; inhibition, % at 10 µM; 0.063% of 340,000 active; in the data active = inhibition above about 30%, passing the limit was not always enough;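 also: 0% = vehicle neutral wells and 100% = reference inhibitor wells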
PDI inh: inhibitors of human PDI, primary screen, biochemical, turbidity, single point, plate reader. Protein disulfide-isomerase (Homo sapiens), P07237. PDI insulin aggregation turbidity, A650, 90 min. inhibition, % at 10 µM. 0.052% of 350,000 active. AID 588391, 2011;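 active = mean inhibition across replicates of 30% or more, whatever share of single replicates reach that level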
Target sequence (P07237 whole entry, looked up): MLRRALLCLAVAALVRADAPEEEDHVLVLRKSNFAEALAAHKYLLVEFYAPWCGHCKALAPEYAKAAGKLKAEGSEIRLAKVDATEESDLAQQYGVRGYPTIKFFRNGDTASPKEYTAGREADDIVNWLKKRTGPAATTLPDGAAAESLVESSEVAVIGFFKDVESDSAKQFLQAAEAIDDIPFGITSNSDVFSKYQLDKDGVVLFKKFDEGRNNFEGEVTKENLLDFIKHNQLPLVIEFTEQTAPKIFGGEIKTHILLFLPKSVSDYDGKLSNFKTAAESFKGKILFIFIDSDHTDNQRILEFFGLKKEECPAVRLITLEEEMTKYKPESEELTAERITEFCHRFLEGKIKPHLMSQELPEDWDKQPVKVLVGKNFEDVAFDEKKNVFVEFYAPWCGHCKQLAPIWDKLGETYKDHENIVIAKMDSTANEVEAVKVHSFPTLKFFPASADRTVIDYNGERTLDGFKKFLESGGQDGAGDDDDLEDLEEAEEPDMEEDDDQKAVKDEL
ERp5 inh: inhibitors of ERp5-driven insulin aggregation, primary screen, biochemical, turbidity, absorbance 650 nm, single point; Protein disulfide-isomerase A6 (Homo sapiens), Q15084; 90 min; inhibition, % at 9.99 µM; 0.05% of 350,000 active;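 active = mean replicate inhibition above about 25%, with every replicate also reaching it, limit read from the data, passing the limit was not always enough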
miR-122 sensor: miR-122 Renilla sensor signal increase in Huh7, primary screen, miR-122 inhibitor project, cell-based, single point, plate reader; Huh7 miR-122 Renilla luciferase sensor, 48 h; neutral wells = 0, positive control = 100; activation (reporter increase), % at 12.5 µM; 0.3% of 340,000 active;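 active = mean replicate activation score at least 90 and every replicate individually at or above 90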;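 also: higher luciferase means less miR-122 activity so hits act as miR-122 inhibitors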
Active calls of the source: *; x = no result shown; ! = not confirmed by another sample; [ ] = another dose, or the depositor's remark.

SMILES	PglD DTNB	Cneo AK release	PvdQ acylase	PDI inh	ERp5 inh	miR-122 sensor
C[C@@H]1CCCCO[C@H](CN(C)C(=O)c2ccncc2)[C@H](C)CN([C@H](C)CO)C(=O)c2cc(NC(=O)c3ccncc3)ccc2O1	-2.1	4.7	x	x	4.8	3.5[16.7 µM]
CO[C@@H]1CN(C)C(=O)c2cc(NC(=O)C3CCC3)ccc2OC[C@@H](C)NC[C@H]1C	-2.6	1.4	x	x	-3.8	-4.3[16.7 µM]
CCC(=O)N1[C@@H]2c3cccc(=O)n3C[C@H]1[C@H](CO)[C@H]2C(=O)NCc1ccccc1	-1.3	93.2*	x	x	1.8	0.5[16.7 µM]
C[C@H](CO)N1C[C@H](C)[C@H](CN(C)C(=O)Nc2ccc3c(c2)OCO3)Oc2ccc(NC(=O)C3CC3)cc2CC1=O	-1.3	-3.1	x	x	-1.2	-8.4[16.7 µM]
O=C(C[C@H]1CC[C@H]2[C@@H](COC[C@H](O)CN2Cc2cc(F)cc(F)c2)O1)Nc1nccs1	4.3	95.7*	x	x	x	31.7[16.7 µM]
CCNS(=O)(=O)c1ccc2c3c(cccc13)C(=O)N2	-2.0	0.7	-15.5	0.8	x	148.4*
O=C(NCc1ccc(F)cc1)C(c1ccco1)N(C(=O)c1csnn1)c1ccccc1 (configuration not stated)	-3.2	4.5	-2.5	-0.1	-3.0	7.6
O=C(Nc1ccc(S(=O)(=O)NCc2ccccc2)cc1)Nc1ccc2c(c1)OCO2	6.4	-5.2	-3.0	4.3	-6.0	242.6*
CCCCCCNS(=O)(=O)c1ccc(Cl)s1	0.3	2.8	-2.0	5.3	x	209.3*
C=CCOC(=O)C1=C(C)NC(=S)NC1/C=C/c1ccccc1 (configuration not stated)	3.1	5.3	-0.8	-3.7	x	2.5
CCCNC(=O)C[C@@H]1CC[C@@H]2[C@@H](COc3ccc(NC(=O)c4ccccc4)cc3C(=O)N2C)O1	1.7	-2.1	x	x	-2.0	5.1[16.7 µM]
O=C(N/N=C1\CCc2ccccc21)c1ccccc1O	x	x	4.8	5.7	x	x
O=S1(=O)CCC(N=Cc2cc(Br)ccc2O)C1 (configuration not stated)	0.0	84.6*	-17.6	-14.8	x	-5.2
COc1cc(NC(=O)COC(=O)CSc2ccccc2F)c(C)cc1[N+](=O)[O-]	x	x	-3.4	8.4	-4.6	x
O=C(N/N=C1\CCCc2ccccc21)c1ccccc1Cl	x	x	0.4	5.4	27.7*	x
COc1cccc(-c2ccc3c(c2)[C@@H]2[C@@H](CCN2C(=O)c2cccc(F)c2)[C@@H](CO)N3)c1	2.7	-5.2	x	x	-2.2	-8.0[16.7 µM]
O=C(C[C@@H]1C[C@@H]2c3cc(NC(=O)C4CCC4)ccc3O[C@@H]2[C@H](CO)O1)NCc1cccc(F)c1	7.0	86.4*	x	x	0.7	31.3[16.7 µM]
CCC(=O)N1C[C@H](O)COC[C@H]2O[C@@H](CC(=O)N3CCCCC3)CC[C@@H]21	4.3	-0.3	x	x	1.3	0.7[16.7 µM]
Cc1ccc(S(=O)(=O)N(CC(=O)N2CCC(C)CC2)c2cccc(C)c2)cc1	2.8	-0.1	-1.3	1.8	x	143.6*
C[C@@H]1CN([C@@H](C)CO)C(=O)Cc2cc(NS(=O)(=O)c3ccccc3)ccc2O[C@H]1CN(C)C	4.1	2.3	x	x	3.3	0.4[16.7 µM]
Cc1cc(C)cc(NC2=NC3(CCCCC3)N=C(N)N2)c1	2.0	2.5	-7.7	-7.4	x	108.7*
C[C@H](CO)N1C[C@H](C)[C@@H](CN(C)Cc2ccc(C(=O)O)cc2)Oc2cc(C#CCC3CCCC3)ccc2S1(=O)=O	5.8	0.7	x	x	-2.1	0.6[16.7 µM]
Cc1ccc(OC(C)C(=O)Nc2ccc(C)c(S(=O)(=O)Nc3ccc(C)cc3C)c2)cc1 (configuration not stated)	x	x	4.8	6.8	x	195.7*
N#CC(c1ccccc1)c1ccc(C(=O)c2ccc(F)cc2)cc1 (configuration not stated)	x	x	1.2	-0.4	x	2.2
O=C(O)C[C@H]1CC[C@@H](NC(=O)c2ccccc2F)[C@H](CO)O1	2.6	1.4	x	x	-3.3	x
SMILES	PglD DTNB	Cneo AK release	PvdQ acylase	PDI inh	ERp5 inh	miR-122 sensor
COC(=O)[C@H]1[C@H](CO)[C@H]2Cn3c(ccc(-c4cccc(F)c4)c3=O)[C@H]2N1Cc1ccccn1	-1.1	3.0	x	x	6.6	4.3[16.7 µM]
C[C@H]1CCCCO[C@H](CN(C)Cc2ccncc2)[C@@H](C)CN([C@@H](C)CO)C(=O)c2cc(NC(=O)Nc3ccccc3)ccc2O1	-1.6	-1.3	x	x	-1.4	4.0[16.7 µM]
CN1CCN(C(=O)c2cc3c(c(-c4cccc(-c5ccc(C(=O)N(C)C)cc5)c4)n2)[C@H](CCO)N([S@@](=O)C(C)(C)C)C3)CC1	1.5	-6.0	x	x	0.6	x
COc1cccc(S(=O)(=O)N[C@@H]2CC[C@@H](CC(=O)NCc3ccccc3)O[C@@H]2CO)c1	1.7	0.3	x	x	-1.4	x
C[C@H](CO)N1C[C@H](C)[C@@H](CN(C)S(=O)(=O)c2ccccc2)Oc2ccc(NC(=O)Nc3cccc4ccccc34)cc2C1=O	4.4	43.8	x	x	-1.0	-6.6[16.7 µM]
COCC(=O)N(C)C[C@@H]1Oc2cc(C#CCC3CCCC3)ccc2S(=O)(=O)N([C@@H](C)CO)C[C@@H]1C	0.8	-1.2	x	x	2.6	x
C[C@H]1CN([C@@H](C)CO)C(=O)Cc2cc(NC(=O)Nc3ccccc3)ccc2O[C@H]1CN(C)C(=O)Nc1ccc2c(c1)OCO2	0.2	101.8*	x	x	-5.6	9.5[16.7 µM]
COC(=O)c1cc(/C=C/c2ccccc2)on1	1.3	1.1	54.1*	-3.6	x	-3.4
O=C(O)C[C@H]1C[C@@H]2c3cc(NC(=O)Nc4ccccc4)ccc3O[C@@H]2[C@@H](CO)O1	2.4	46.9	x	x	-1.2	6.1[16.7 µM]
CC(=O)N[C@H]1C=C[C@@H](CC(=O)NCC2CCCCC2)O[C@@H]1CO	-0.5	7.4	x	x	-11.5	x
